Assay results gathered from unrelated publications.
Each line is one published result; the experiments were not run side by side.
Target: Cyclin-dependent kinase 2 homolog (CRK2, Plasmodium falciparum, UniProt P61075)

`Nc1ncc2c(n1)-c1c([nH]c3ccc(C#CC4CC4)cc13)CCCC2` gave a remaining binding of 100% (binding, competition with immobilised ligand; 1 µM).
The remaining binding of `COc1cnc(Nc2cccc(S(N)(=O)=O)c2)nc1N1CCN(c2ccccc2)C(=O)C1` is reported as 100% (binding, competition with immobilised ligand; 1 µM).
`Cc1cnn2ncc(-c3ccnc(N(C)C)n3)c2c1` gave a remaining binding of 82% (binding; 1 µM).
With `FC(F)(F)Oc1cccc(-c2cnc3ccc(-c4ccncc4)nn23)c1` the remaining binding was 87% (cell-free assay, competition with immobilised ligand; 5 µM).
`C[C@@H](c1ccc(-n2cnc3c(N)ncnc32)cc1)N1CCc2nn(C)c(Cc3ccccc3)c2C1=O` gave a remaining binding of 83% (binding, competition with immobilised ligand; 0.1 µM).
`CNC(=O)[C@@H]1CC[C@@H](n2c(-c3ccc4cnccc4c3)nc3ccc(C(=O)NCc4cccc(C(N)=O)c4)cc32)C1` has a remaining binding of 99% (binding, competition with immobilised ligand; 1 µM).
`Cc1ccc(-c2cnc([C@@]3(O)CC[C@H](C(=O)O)C(C)(C)C3)s2)cc1Nc1cccc(C(F)(F)F)n1` has a remaining binding of 33% (binding, competition with immobilised ligand; 1 µM).
With `Cc1nn(C)cc1-c1nc2c(N3CCN(Cc4ccc(Cl)cc4)CC3)c(Cl)cnc2[nH]1` the remaining binding was 100% (binding, competition with immobilised ligand; 1 µM).
The remaining binding of `N[C@@H]1CCN(c2nccc(-c3cnn4ncccc34)n2)C1` is reported as 84% (binding; 1 µM).
`O=C(Nc1c[nH]nc1C(=O)NC1CCNCC1)c1cc(F)cc(F)c1` has a remaining binding of 89% (binding, competition with immobilised ligand; 1 µM).
The remaining binding of `CCN1CCN(Cc2ccc(C(=O)Nc3ccc(C)c(Oc4ccc5c(c4)CC(=O)N5)c3)cc2C(F)(F)F)CC1` is reported as 100% (binding, competition with immobilised ligand; 1 µM).
`Nc1ncnc2occ(-c3ccc(NC(=O)Nc4cc(C(F)(F)F)ccc4F)cc3)c12` gave a remaining signal of 60% (cell-free assay, inhibitor; 20 µM).
The remaining activity of `Cc1ccc(C(=O)Nc2ccc(CN3CCN(C)CC3)c(C(F)(F)F)c2)cc1C#Cc1cnc2cccnn12` is reported as 94% (enzyme activity, inhibitor; 23.5 nM).
For `C=CC(=O)N1CCC(C(=O)NCC(=O)N2CCN(c3nc(-c4cnc(N)nc4C(F)F)nc(N4CCOCC4)n3)CC2)CC1`, the remaining binding was 65% (binding, competition with immobilised ligand; 1 µM).
`CN(C)c1nccc(-c2cnc3ncccn23)n1` gave a remaining signal of 72% (cell-free assay; 1 µM).
For `c1cncc(-c2cccc(Nc3nccc(NC4CCCCC4)n3)c2)c1`, the remaining binding was 100% (binding, competition with immobilised ligand; 10 µM).
With `O=C(NCC1CCOCC1)c1n[nH]cc1NC(=O)c1c(F)cccc1F` the remaining binding was 100% (binding, competition with immobilised ligand; 1 µM).
